Fluorescence data for 13 compounds are collected here from PubChem BioAssay AID1483 (NMMLSC, 2009).

Molecules are shown by their SMILES. The list shows a part of the results. Values without a mark were called inactive. Active and inactive are the calls of the source.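 The calls were made as follows: active = fluorescence beyond the plate control mean plus 3 SD, with a fluorescence-to-maximum score over 2 (cut at about 25 in these data); inactive = the rest.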

This assay is described as follows: compound autofluorescence in ABCB1-expressing CCRF-Adr cells, confirmation, artefact control for ABC transporter inhibitor project, cell-based, 488/530 nm, flow cytometry (AID 1483). The following applies: compound autofluorescence 488/530 nm, at 6.6 µM, active compounds read high. The essentials: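 Probe or stimulus: JC-1 substrate omitted | Assay system: Drug-resistant CCRF-Adr cells | Compound dosing: One dose, 6.6 µM | Measure: Compound-treated cell MFI minus DMSO-treated cell MFI | Control set: DMSO-treated cell wells as background reference | Times: Compound with cells 10 min end-over-end rotation, 25 °C, immediate read | Signal: Flow cytometric MFI, 530 ± 20 nm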
Background: A flow cytometer gives signals particle by particle.
Take `CCOC(=O)c1sc(NC(=O)CSc2nnc(-c3ccco3)o2)c(C(=O)OCC)c1C`: the fluorescence is 0.61.
As to `C/C(=N\Nc1ncc(Cl)cc1Cl)c1ccc(S(=O)(=O)NCc2ccco2)cc1`, the fluorescence is -2.49.
Under `Cc1c(CCOC(=O)CC23CC4CC(CC(C)(C4)C2)C3)sc[n+]1Cc1ccc([N+](=O)[O-])cc1` stands -2.94.
Under `COc1ccc(-n2c(C)cc(C(=O)COC(=O)c3cc(OC)c(OC)cc3NC(=O)c3cccs3)c2C)cc1` stands 2.26; under `Cc1ccc(-n2c(SCC(=O)Nc3ncc(Cl)cc3Cl)nc3ccccc32)cc1`, -0.64.
Under `CCN1/C(=C/c2ccc3ccc(C)cc3[n+]2CC)Sc2ccccc21` stands 130 (active); under `COc1cccc(NC(=O)c2ccc(Cn3cc([N+](=O)[O-])cn3)o2)c1`, 5.61.
Consider `Cc1ccc(OCC(O)CN2CCN(CC(O)COc3ccc(C)cc3Cl)CC2)c(Cl)c1` (stereo not drawn), for which the fluorescence was 22.4.
Under `C=CCn1c(SCCOc2ccc(OC)cc2)nnc1C(NC(=O)c1ccc(OC)cc1)C(C)C` (stereo not drawn) stands 180 (active); under `O=C(Cc1c[nH]c2ccccc12)N/N=C/c1cccc(F)c1`, 4.76.
Take `COc1ccc(C)cc1NC(=O)C(Sc1ccccc1)c1ccccc1` (stereo not drawn): the fluorescence was -2.64.
Turning to `Cc1cccc2cc(CN(Cc3cccs3)C(c3nnnn3C3CCCC3)C(C)C)c(=O)[nH]c12` (stereo not drawn), the fluorescence is -4.84.
As for `CCOCC(=O)Nc1sc2c(c1C(=O)OCC)CCCC2`, the figure is 0.31.
